Data taken from ChEMBL document CHEMBL4257459, “Synergistic antifungal effect of cyclized chalcone derivatives and fluconazole against Candida albicans” (2017).
Converted amounts (≈) assume the structure as drawn.

Experiments:
[1] = system: Candida albicans; experiment: Antifungal activity against fluconazole susceptible Candida albicans 0079gr in presence of fluconazole by CLSI protocol based broth microdilution method; assay type: functional
[2] = system: Candida albicans; experiment: Inhibition of ABC efflux pumps in fluconazole resistant Candida albicans A171 assessed as reduction in energy-dependent rhodamine 6G efflux in presence of 0.1 M glucose after 25 mins by fluorescence assay relative to control
Outline: (§1)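 Cells grown in TSB at 37 °C for 8 h, washed, resuspended in glucose-free PBS at 1 × 10^8 cells. De-energized 45 min with 5 mM deoxyglucose plus 5 mM dinitrophenol. […] Washed, sampled 5–25 min, then 0.1 M glucose added. Absorbance 527 nm, R6G from standard curve.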

[3] = system: Candida albicans; experiment: Inhibition of ABC efflux pumps in fluconazole susceptible Candida albicans 004gr assessed as reduction in energy-dependent rhodamine 6G efflux in presence of 0.1 M glucose after 25 mins by fluorescence assay relative to control; outline: as §1
[4] = system: Candida albicans; experiment: Antifungal activity against fluconazole susceptible Candida albicans 004gr in presence of fluconazole by CLSI protocol based broth microdilution method; assay type: functional
[5] = system: Candida albicans; experiment: Antifungal activity against fluconazole resistant Candida albicans A171 in presence of fluconazole by CLSI protocol based broth microdilution method; assay type: functional
Outline: (§2)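 Checkerboard-style combination with fluconazole at a 1 : 1 ratio, over concentrations 2–4 fold below each agent's MIC alone, by CLSI broth microdilution. Fractional inhibitory concentration index calculated and interpreted as synergy (<0.5), additive (0.5–1), indifferent or antagonistic.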

[6] = system: Candida albicans; experiment: Inhibition of ABC efflux pumps in fluconazole susceptible Candida albicans 003gr assessed as reduction in energy-dependent rhodamine 6G efflux in presence of 0.1 M glucose after 25 mins […] relative to control
[7] = system: Candida albicans; experiment: Antifungal activity against fluconazole susceptible Candida albicans 003gr by CLSI protocol based broth microdilution method; assay type: functional
Outline: (§3)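 Clinical isolates and control strain subcultured at least twice on TSA, 37 °C, 48 h. MICs by CLSI M27-A3 broth microdilution; compounds dissolved in DMSO to 2000 μg mL–1 stock. Fluconazole positive control, culture, media and DMSO vehicle controls in each run. Duplicate experiments; MIC in μg mL–1.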

[8] = system: Candida albicans; experiment: Antifungal activity against fluconazole susceptible Candida albicans 0072gr by CLSI protocol based broth microdilution method; assay type: functional; outline: as §3
[9] = system: Candida albicans; experiment: Antifungal activity against fluconazole resistant Candida albicans 167-1 in presence of fluconazole by CLSI protocol based broth microdilution method; assay type: functional; outline: as §2
[10] = system: Candida albicans; experiment: Inhibition of ABC efflux pumps in fluconazole susceptible Candida albicans 004B1 assessed as reduction in energy-dependent rhodamine 6G efflux in presence of 0.1 M glucose after 25 mins by fluorescence assay relative to control; outline: as §1
[11] = system: Candida albicans; experiment: Antifungal activity against fluconazole resistant Candida albicans 167-1 by CLSI protocol based broth microdilution method; assay type: functional
Outline: (§4)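 Broth microdilution per CLSI M27-A3 against clinical C. albicans isolates. Strains sub-cultured at least twice on Tryptone Soya Agar, 37 °C, 48 h. Compounds dissolved in DMSO at 2000 μg mL–1 stock. Fluconazole positive control, plus culture, media and vehicle controls. Run in duplicate; MIC in μg mL–1.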

[12] = system: Candida albicans; experiment: Antifungal activity against fluconazole susceptible Candida albicans 002B1 by CLSI protocol based broth microdilution method; assay type: functional; outline: as §3
[13] = system: Candida albicans; experiment: Antifungal activity against fluconazole susceptible Candida albicans 004gr by CLSI protocol based broth microdilution method; assay type: functional; outline: as §3
[14] = system: Candida albicans; experiment: Antifungal activity against fluconazole susceptible Candida albicans 004B1 by CLSI protocol based broth microdilution method; assay type: functional; outline: as §3
[15] = system: Candida albicans; experiment: Antifungal activity against fluconazole susceptible Candida albicans 0079gr by CLSI protocol based broth microdilution method; assay type: functional; outline: as §3
[16] = system: Candida albicans; experiment: Antifungal activity against Candida albicans ATCC 90028 in presence of fluconazole by CLSI protocol based broth microdilution method; assay type: functional
[17] = system: Candida albicans; experiment: Inhibition of ABC efflux pumps in fluconazole resistant Candida albicans 167-2 assessed as reduction in energy-dependent rhodamine 6G efflux in presence of 0.1 M glucose after 25 mins […] relative to control
[18] = system: Candida albicans; experiment: Antifungal activity against fluconazole susceptible Candida albicans 002B1 in presence of fluconazole by CLSI protocol based broth microdilution method; assay type: functional
[19] = system: Candida albicans; experiment: Antifungal activity against fluconazole resistant Candida albicans 167-2 by CLSI protocol based broth microdilution method; assay type: functional; outline: as §4
[20] = system: Candida albicans; experiment: Inhibition of ABC efflux pumps in fluconazole resistant Candida albicans 167-1 assessed as reduction in energy-dependent rhodamine 6G efflux in presence of 0.1 M glucose after 25 mins […] relative to control
[21] = system: Candida albicans; experiment: Down regulation of ERG11 gene expression in fluconazole resistant Candida albicans A171 at MIC after 2 hrs by qRT PCR analysis relative to control; assay type: functional
Outline: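 Cells exposed 2 h to test agents at MIC. Total RNA isolated, cDNA synthesized, qPCR for ERG11 with ACT1 as endogenous control. Triplicate independent experiments, reported as mean ± standard deviation.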

[22] = system: Candida albicans; experiment: Inhibition of ergosterol biosynthesis in fluconazole resistant Candida albicans A171 at 0.5 to 1 times MIC relative to control; assay type: functional
Outline: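 Total sterols quantified by alcoholic KOH extraction in cells grown in 50 ml TSB with compounds at MIC and ½ MIC; untreated and 8 μg mL–1 fluconazole controls. Spectral scan; ergosterol content from A281.5 and A230 absorbances, dilution factor and pellet weight, correcting for 24(28) DHE.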

[23] = system: Candida albicans; experiment: Antifungal activity against fluconazole susceptible Candida albicans 004B1 in presence of fluconazole by CLSI protocol based broth microdilution method; assay type: functional
[24] = system: Candida albicans; experiment: Antifungal activity against fluconazole susceptible Candida albicans 003gr in presence of fluconazole by CLSI protocol based broth microdilution method; assay type: functional
[25] = system: Candida albicans; experiment: Antifungal activity against Candida albicans ATCC 90028 by CLSI protocol based broth microdilution method; assay type: functional; outline: as §3
[26] = system: Candida albicans; experiment: Antifungal activity against fluconazole resistant Candida albicans 167-2 in presence of fluconazole by CLSI protocol based broth microdilution method; assay type: functional; outline: as §2
[27] = system: Candida albicans; experiment: Inhibition of ABC efflux pumps in fluconazole susceptible Candida albicans 0079gr assessed as reduction in energy-dependent rhodamine 6G efflux in presence of 0.1 M glucose after 25 mins by fluorescence assay relative to control; outline: as §1
[28] = system: Candida albicans; experiment: Inhibition of ABC efflux pumps in fluconazole susceptible Candida albicans 002B1 assessed as reduction in energy-dependent rhodamine 6G efflux in presence of 0.1 M glucose after 25 mins […] relative to control
[29] = system: Candida albicans; experiment: Antifungal activity against fluconazole resistant Candida albicans A171 by CLSI protocol based broth microdilution method; assay type: functional; outline: as §4
[30] = system: Candida albicans; experiment: Inhibition of ergosterol biosynthesis in fluconazole susceptible Candida albicans ATCC 90028 at 0.5 to 1 times MIC relative to control; assay type: functional
Outline: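 ATCC90028 grown in 50 ml TSB with MIC and ½ MIC of compound; untreated and 8 μg mL–1 fluconazole controls. Sterols extracted by alcoholic KOH method and spectrophotometrically scanned; ergosterol % calculated from A281.5 and A230 (E values 290 and 518) with dilution factor, per pellet weight.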

[31] = system: Candida albicans; experiment: Antifungal activity against fluconazole susceptible Candida albicans 0072gr in presence of fluconazole by CLSI protocol based broth microdilution method; assay type: functional
[32] = system: Candida albicans; experiment: Down regulation of ERG11 gene expression in fluconazole susceptible Candida albicans ATCC 90028 at MIC after 2 hrs by qRT PCR analysis relative to control; assay type: functional
Outline: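 Cells exposed to compound at MIC for 2 h; total RNA isolated, cDNA synthesised, ERG11 measured by real-time qPCR with ACT1 as endogenous control. Triplicate independent experiments; mean ± standard deviation.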

[33] = system: Candida albicans; experiment: Inhibition of ABC efflux pumps in fluconazole susceptible Candida albicans 0072gr assessed as reduction in energy-dependent rhodamine 6G efflux in presence of 0.1 M glucose after 25 mins […] relative to control

Row | Structure (SMILES) | fractional inhibitory concentration index (FICI) [1] | inhibition [2] | inhibition [3] | fractional inhibitory concentration index (FICI) [4] | fractional inhibitory concentration index (FICI) [5] | inhibition [6] | MIC [7] | MIC [8] | fractional inhibitory concentration index (FICI) [9] | inhibition [10] | MIC [11] | MIC [12] | MIC [13] | MIC [14] | MIC [15] | fractional inhibitory concentration index (FICI) [16] | inhibition [17] | fractional inhibitory concentration index (FICI) [18] | MIC [19] | inhibition [20] | further results
1 | c1ccc(-c2cc(-c3ccc(-c4cc(-c5ccccc5)n[nH]4)cc3)[nH]n2)cc1 | 0.63 - 1.5 | < 20% | < 20% | 0.63 - 1.5 | 0.531 - 2.27 | < 20% | 2 to 16 µg/mL (≈ 5.52 to 44.1 µM) | 2 to 16 µg/mL (≈ 5.52 to 44.1 µM) | 0.531 - 2.27 | < 20% | 31 to 125 µg/mL (≈ 85.5 to 345 µM) | 2 to 16 µg/mL (≈ 5.52 to 44.1 µM) | 2 to 16 µg/mL (≈ 5.52 to 44.1 µM) | 2 to 16 µg/mL (≈ 5.52 to 44.1 µM) | 2 to 16 µg/mL (≈ 5.52 to 44.1 µM) | 0.63 - 1.5 | < 20% | 0.63 - 1.5 | 31 to 125 µg/mL (≈ 85.5 to 345 µM) | < 20% | fold change (FC) [21]: 1.25 - 10; inhibition (INH) [22]: 49 - 94%; fractional inhibitory concentration index (FICI) [23]: 0.63 - 1.5; fractional inhibitory concentration index (FICI) [24]: 0.63 - 1.5; MIC [25]: 2 to 16 µg/mL (≈ 5.52 to 44.1 µM); fractional inhibitory concentration index (FICI) [26]: 0.531 - 2.27; inhibition [27]: < 20%; inhibition [28]: < 20%; MIC [29]: 31 to 125 µg/mL (≈ 85.5 to 345 µM); inhibition (INH) [30]: 66 - 99%; fractional inhibitory concentration index (FICI) [31]: 0.63 - 1.5; fold change (FC) [32]: 1.5 - 13; inhibition [33]: < 20%
2 | S=C1NC(c2ccccc2)=CC(c2ccc(C3C=C(c4ccccc4)NC(=S)N3)cc2)N1 (stereo unspecified) | 0.127 | 28% | 28% | 0.13 - 0.31 | 0.25 - 0.251 | 28% | 0.125 to 1 µg/mL (≈ 0.275 to 2.2 µM) | 0.125 to 1 µg/mL (≈ 0.275 to 2.2 µM) | 0.25 - 0.251 | 28% | 2 µg/mL (≈ 4.4 µM) | 0.125 to 1 µg/mL (≈ 0.275 to 2.2 µM) | 0.125 to 1 µg/mL (≈ 0.275 to 2.2 µM) | 0.125 to 1 µg/mL (≈ 0.275 to 2.2 µM) | 0.125 to 1 µg/mL (≈ 0.275 to 2.2 µM) | 0.13 - 0.31 | 28% | 0.13 - 0.31 | 2 µg/mL (≈ 4.4 µM) | 28% | fold change (FC) [21]: 1.25 - 10; inhibition (INH) [22]: 49 - 94%; fractional inhibitory concentration index (FICI) [23]: 0.13 - 0.31; fractional inhibitory concentration index (FICI) [24]: 0.13 - 0.31; MIC [25]: 0.125 to 1 µg/mL (≈ 0.275 to 2.2 µM); fractional inhibitory concentration index (FICI) [26]: 0.25 - 0.251; inhibition [27]: 28%; inhibition [28]: 28%; MIC [29]: 2 µg/mL (≈ 4.4 µM); inhibition (INH) [30]: 66 - 99%; fractional inhibitory concentration index (FICI) [31]: 0.13 - 0.31; fold change (FC) [32]: 1.5 - 13; inhibition [33]: 28%
